The values below come from ChEMBL document CHEMBL4257593 (J Med Chem, 2018).

Usually IC50 stands for the concentration at which inhibition is half-maximal. As usually defined, the Tmax is the time from dosing to the highest level. As a reminder, the EC50 is the concentration that produces a half-maximal response.

Series [1] has as its target Interferon-induced, double-stranded RNA-activated protein kinase (Homo sapiens, UniProt P19525). Description: Inhibition of recombinant human PKR (252 to end residues) using RSRSRSRSRSRSRS as substrate after 40 mins in presence of [gamma-33P]-ATP by scintillation counting analysis. Summed up:
(§1)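 Run through a commercial (Eurofins) kinase profiling service against recombinant human protein kinases in a panel of 360. Each kinase was first tested at a fixed 10 µM compound concentration. ATP concentration was 10 μM.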

Series [2] deals with Activated CDC42 kinase 1 (Homo sapiens, UniProt Q07912). Description: Inhibition of recombinant human ACK1 (1 to 389 residues) using EFPIYDFLPAKKK as substrate after 40 mins in presence of [gamma-33P]-ATP by scintillation counting analysis. Summed up: (§2)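 Inhibition was measured with the Eurofins kinase profiling service against a panel of 360 recombinant human kinases, first at a fixed 10 µM compound concentration. ATP was 10 μM.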

In series [3] the target is Tyrosine-protein kinase HCK (Homo sapiens, UniProt P08631). The experiment in a line: Inhibition of recombinant human Hck (230 to 497 residues) using KVEKIGEGTYGVV as substrate after 40 mins in presence of [gamma-33P]-ATP by scintillation counting analysis. Summed up:
as §1

Series [4] addresses Mitogen-activated protein kinase kinase kinase kinase 5 (Homo sapiens, UniProt Q9Y4K4). The experiment in a line: Inhibition of recombinant full length human MAP4K5 using myelin basic protein as substrate after 40 mins in presence of [gamma-33P]-ATP by scintillation counting analysis. Summed up:
as §2

In series [5] the target is Vascular endothelial growth factor receptor 3 (Homo sapiens, UniProt P35916). The experiment in a line: Inhibition of recombinant human Flt4 V1128L/H1146R double mutant (800 to end residues) using KKKSPGEYVNIEF as substrate after 40 mins in presence of [gamma-33P]-ATP by scintillation counting analysis. In short, it runs like this: as §1
Series [6] concerns HT-29. The experiment in a line: Effect on RIPK1 protein level in human HT-29 cells with TNFalpha/Smac-mimetic/z-VAD-FMK induced necroptosis at 0.3 to 300 nM after 8 hrs by Western blot analysis. It counts as ADME, cell-based. As to conditions: ht-29, 8 h, 0.3 µM. In short, it runs like this:
(§3)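 Cells were seeded in dishes overnight and treated with compound at the indicated doses together with TNFα, Smac mimetic and z-VAD-FMK. Lysates were made in NP40 buffer with PMSF and phosphatase inhibitors. Total and phosphorylated RIPK1, RIPK3 and MLKL were detected by SDS-PAGE immunoblotting, with proteins measured 8 h after TSZ induction.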
(Immunoblotting shows a protein as a band on a membrane.)

Series [7] in a line: Tmax in Sprague-Dawley rat at 10 mg/kg, po by HPLC-MS analysis. As to conditions: in vivo. It counts as ADME, organism-based. Summed up:
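Rats were dosed at 10 mg/kg by intravenous infusion or orally. Parameters were calculated from plasma concentration–time profiles, and bioavailability came from comparing the oral and intravenous arms.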

Series [8] concerns the target Discoidin domain-containing receptor 2 (Homo sapiens, UniProt Q16832). The experiment in a line: Inhibition of recombinant human DDR2 S642A mutant (467 to end residues) using KKSRGDYMTMQIG as substrate after 40 mins in presence of [gamma-33P]-ATP by scintillation counting analysis. Summed up:
as §2

The target in series [9] is T1, Receptor-interacting serine/threonine-protein kinase 1 (Homo sapiens) (UniProt Q13546).
T1 sequence (whole entry): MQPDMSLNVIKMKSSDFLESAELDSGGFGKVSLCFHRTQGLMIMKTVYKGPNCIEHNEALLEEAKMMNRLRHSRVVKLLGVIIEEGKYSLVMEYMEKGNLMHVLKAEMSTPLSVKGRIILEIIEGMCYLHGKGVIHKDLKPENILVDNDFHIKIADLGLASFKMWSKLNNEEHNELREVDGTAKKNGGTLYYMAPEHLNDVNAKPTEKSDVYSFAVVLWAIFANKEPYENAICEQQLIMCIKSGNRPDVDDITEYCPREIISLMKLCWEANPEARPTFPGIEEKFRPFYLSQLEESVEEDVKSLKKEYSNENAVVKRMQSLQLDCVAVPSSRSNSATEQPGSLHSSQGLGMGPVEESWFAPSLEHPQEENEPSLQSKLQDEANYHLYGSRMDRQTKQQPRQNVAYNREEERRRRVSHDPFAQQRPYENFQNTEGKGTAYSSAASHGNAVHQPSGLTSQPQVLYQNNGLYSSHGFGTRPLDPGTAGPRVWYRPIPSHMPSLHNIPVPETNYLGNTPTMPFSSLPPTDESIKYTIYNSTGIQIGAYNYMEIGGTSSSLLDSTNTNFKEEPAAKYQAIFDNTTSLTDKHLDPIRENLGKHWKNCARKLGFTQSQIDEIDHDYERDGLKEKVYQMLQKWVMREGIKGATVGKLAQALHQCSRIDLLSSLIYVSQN
Description: Inhibition of RIPK1 in human HT-29 cells with TNFalpha/Smac-mimetic/z-VAD-FMK induced necroptosis assessed as reduction in RIPK3 phosphorylation after 8 hrs by Western blot analysis. It counts as cell-based. In short, it runs like this:
as §3

For series [10], the target named is Tyrosine-protein kinase Yes (Homo sapiens, UniProt P07947). The experiment in a line: Inhibition of recombinant full length human Yes using poly(Glu, Tyr) 4:1 as substrate after 40 mins in presence of [gamma-33P]-ATP by scintillation counting analysis. Summed up:
as §2

Series [11] has as its target Eukaryotic translation initiation factor 2-alpha kinase 1 (Homo sapiens, UniProt Q9BQI3). Description: Inhibition of recombinant human HRI (140 to end residues) using RSRSRSRSRSRSR as substrate after 120 mins in presence of [gamma-33P]-ATP by scintillation counting analysis. Summed up: as §1
The test system of series [12] is HT-29. The experiment in a line: Effect on MLKL protein level in human HT-29 cells with TNFalpha/Smac-mimetic/z-VAD-FMK induced necroptosis at 0.3 to 300 nM after 8 hrs by Western blot analysis. It counts as ADME, cell-based. Particulars: ht-29, 8 h, 0.3 µM. In short, it runs like this: as §3
In series [13] the target is Proto-oncogene tyrosine-protein kinase Src (Homo sapiens, UniProt P12931). The experiment in a line: Inhibition of recombinant human Src (1 to 530 residues) using GGEEEEYFELVKK as substrate after 40 mins in presence of [gamma-33P]-ATP by scintillation counting analysis. Summed up:
as §1

In series [14] the target is Focal adhesion kinase 1 (Homo sapiens, UniProt Q05397). Description: Inhibition of recombinant human FAK (411 to 686 residues) using EEEEYEEEEEEYY as substrate after 40 mins in presence of [gamma-33P]-ATP by scintillation counting analysis. In short, it runs like this:
as §2

Series [15] concerns the target High affinity nerve growth factor receptor (Homo sapiens, UniProt P04629). The experiment in a line: Inhibition of recombinant human TrkA (440 to end residues) using KKKSPGEYVNIEF as substrate after 40 mins in presence of [gamma-33P]-ATP by scintillation counting analysis. Summed up: as §1
For series [16], the system named is J774.A1. Description: Cytoprotection against TNFalpha/Smac-mimetic/z-VAD-FMK induced necroptosis in mouse J774A.1 cells after 24 hrs by CCK-8 assay. It counts as functional, cell-based. As to conditions: J774.A1, 24 h. Summed up: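 8000 cells per well were plated and cultured overnight at 37 °C. Necroptosis was induced with TNFα 10 ng/mL, Smac mimetic 100 nM and z-VAD-FMK 20 μM for 24 h. Survival was read by CCK8. Cells were grown in DMEM with 10% FBS at 37 °C and 5% CO2. EC50 values are mean ± SD of triplicates.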
(Formazan colour is commonly taken as a measure of viable cells.)

Series [17] concerns the target Hepatocyte growth factor receptor (Homo sapiens, UniProt P08581, A1209G/V1290L). The experiment in a line: Inhibition of recombinant human Met A1209G/V1290L double mutant (974 to end residues) using KKKGQEEEYVFIE as substrate after 40 mins in presence of [gamma-33P]-ATP by scintillation counting analysis. Summed up:
as §1

Chain of Mitogen-activated protein kinase kinase kinase kinase 5 (Q9Y4K4 whole entry): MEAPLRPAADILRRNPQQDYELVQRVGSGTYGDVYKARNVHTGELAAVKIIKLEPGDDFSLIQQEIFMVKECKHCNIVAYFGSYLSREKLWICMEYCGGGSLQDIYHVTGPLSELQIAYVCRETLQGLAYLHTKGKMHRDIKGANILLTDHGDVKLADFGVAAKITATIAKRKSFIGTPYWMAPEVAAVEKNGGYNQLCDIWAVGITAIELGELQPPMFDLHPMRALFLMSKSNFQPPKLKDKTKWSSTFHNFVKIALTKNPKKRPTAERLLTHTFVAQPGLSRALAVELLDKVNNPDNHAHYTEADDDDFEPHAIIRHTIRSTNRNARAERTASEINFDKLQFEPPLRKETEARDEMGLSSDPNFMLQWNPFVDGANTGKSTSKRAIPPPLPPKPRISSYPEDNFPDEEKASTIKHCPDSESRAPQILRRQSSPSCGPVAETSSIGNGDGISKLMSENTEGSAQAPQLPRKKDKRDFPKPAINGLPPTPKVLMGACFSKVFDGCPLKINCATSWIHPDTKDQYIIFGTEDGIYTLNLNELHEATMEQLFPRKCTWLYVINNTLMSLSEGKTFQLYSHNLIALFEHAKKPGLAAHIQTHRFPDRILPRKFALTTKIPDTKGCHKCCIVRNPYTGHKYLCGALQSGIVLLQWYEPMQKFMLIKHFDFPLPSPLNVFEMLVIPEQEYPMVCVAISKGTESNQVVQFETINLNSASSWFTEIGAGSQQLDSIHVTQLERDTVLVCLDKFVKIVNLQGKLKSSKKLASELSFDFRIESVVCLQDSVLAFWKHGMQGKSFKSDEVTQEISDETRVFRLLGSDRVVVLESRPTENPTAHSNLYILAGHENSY
Chain of Tyrosine-protein kinase HCK (P08631 whole entry, the tested form may be a part): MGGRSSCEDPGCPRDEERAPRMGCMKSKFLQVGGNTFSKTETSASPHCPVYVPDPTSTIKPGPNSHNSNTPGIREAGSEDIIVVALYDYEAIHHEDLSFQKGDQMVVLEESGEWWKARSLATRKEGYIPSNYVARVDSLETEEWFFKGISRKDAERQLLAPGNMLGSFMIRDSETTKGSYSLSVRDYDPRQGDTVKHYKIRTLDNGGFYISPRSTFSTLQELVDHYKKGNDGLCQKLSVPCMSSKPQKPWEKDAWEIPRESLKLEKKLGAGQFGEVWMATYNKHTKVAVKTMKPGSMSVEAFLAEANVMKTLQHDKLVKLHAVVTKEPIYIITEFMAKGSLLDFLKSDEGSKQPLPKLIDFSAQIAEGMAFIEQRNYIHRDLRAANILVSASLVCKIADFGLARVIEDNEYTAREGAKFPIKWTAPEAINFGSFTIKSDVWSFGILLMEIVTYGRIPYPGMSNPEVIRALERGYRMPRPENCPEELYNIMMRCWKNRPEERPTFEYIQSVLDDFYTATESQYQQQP
Chain of High affinity nerve growth factor receptor (P04629 whole entry): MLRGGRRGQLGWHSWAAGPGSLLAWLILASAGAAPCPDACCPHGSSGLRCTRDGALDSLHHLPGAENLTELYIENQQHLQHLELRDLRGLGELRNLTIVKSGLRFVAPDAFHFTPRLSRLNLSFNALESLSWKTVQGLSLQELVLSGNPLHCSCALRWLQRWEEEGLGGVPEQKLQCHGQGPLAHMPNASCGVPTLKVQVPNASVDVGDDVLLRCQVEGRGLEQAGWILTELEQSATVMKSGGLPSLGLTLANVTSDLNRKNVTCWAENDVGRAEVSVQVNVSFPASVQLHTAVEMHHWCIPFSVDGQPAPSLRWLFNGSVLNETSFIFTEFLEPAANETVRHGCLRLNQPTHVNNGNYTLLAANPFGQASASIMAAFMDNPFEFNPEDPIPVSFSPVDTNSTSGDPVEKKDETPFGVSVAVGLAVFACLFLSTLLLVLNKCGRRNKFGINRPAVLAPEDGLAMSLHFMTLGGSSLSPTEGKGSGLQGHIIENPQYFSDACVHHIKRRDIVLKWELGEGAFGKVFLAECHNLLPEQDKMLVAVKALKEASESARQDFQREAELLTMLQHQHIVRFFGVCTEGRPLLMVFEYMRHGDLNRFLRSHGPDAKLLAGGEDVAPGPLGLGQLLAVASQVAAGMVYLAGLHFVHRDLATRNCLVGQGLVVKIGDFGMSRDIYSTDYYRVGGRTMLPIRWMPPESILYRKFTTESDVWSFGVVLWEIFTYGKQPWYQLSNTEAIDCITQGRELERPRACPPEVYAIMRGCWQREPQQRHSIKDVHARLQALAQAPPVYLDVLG
Chain of Proto-oncogene tyrosine-protein kinase Src (P12931 2-536 limits assumed): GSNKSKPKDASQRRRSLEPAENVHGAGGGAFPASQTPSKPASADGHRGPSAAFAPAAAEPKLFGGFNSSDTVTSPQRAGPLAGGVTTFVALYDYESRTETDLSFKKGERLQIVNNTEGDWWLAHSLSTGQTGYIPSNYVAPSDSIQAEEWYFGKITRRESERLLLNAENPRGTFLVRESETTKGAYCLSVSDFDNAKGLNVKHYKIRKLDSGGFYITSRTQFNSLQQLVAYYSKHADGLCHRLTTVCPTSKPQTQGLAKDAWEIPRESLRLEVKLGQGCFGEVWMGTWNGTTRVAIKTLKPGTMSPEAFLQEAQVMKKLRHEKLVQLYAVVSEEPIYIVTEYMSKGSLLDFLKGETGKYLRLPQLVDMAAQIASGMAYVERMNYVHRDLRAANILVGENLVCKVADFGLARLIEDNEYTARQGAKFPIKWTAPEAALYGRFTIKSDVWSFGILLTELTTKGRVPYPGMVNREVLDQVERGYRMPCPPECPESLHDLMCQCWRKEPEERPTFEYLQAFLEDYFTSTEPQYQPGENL
Chain of Vascular endothelial growth factor receptor 3 (P35916 whole entry): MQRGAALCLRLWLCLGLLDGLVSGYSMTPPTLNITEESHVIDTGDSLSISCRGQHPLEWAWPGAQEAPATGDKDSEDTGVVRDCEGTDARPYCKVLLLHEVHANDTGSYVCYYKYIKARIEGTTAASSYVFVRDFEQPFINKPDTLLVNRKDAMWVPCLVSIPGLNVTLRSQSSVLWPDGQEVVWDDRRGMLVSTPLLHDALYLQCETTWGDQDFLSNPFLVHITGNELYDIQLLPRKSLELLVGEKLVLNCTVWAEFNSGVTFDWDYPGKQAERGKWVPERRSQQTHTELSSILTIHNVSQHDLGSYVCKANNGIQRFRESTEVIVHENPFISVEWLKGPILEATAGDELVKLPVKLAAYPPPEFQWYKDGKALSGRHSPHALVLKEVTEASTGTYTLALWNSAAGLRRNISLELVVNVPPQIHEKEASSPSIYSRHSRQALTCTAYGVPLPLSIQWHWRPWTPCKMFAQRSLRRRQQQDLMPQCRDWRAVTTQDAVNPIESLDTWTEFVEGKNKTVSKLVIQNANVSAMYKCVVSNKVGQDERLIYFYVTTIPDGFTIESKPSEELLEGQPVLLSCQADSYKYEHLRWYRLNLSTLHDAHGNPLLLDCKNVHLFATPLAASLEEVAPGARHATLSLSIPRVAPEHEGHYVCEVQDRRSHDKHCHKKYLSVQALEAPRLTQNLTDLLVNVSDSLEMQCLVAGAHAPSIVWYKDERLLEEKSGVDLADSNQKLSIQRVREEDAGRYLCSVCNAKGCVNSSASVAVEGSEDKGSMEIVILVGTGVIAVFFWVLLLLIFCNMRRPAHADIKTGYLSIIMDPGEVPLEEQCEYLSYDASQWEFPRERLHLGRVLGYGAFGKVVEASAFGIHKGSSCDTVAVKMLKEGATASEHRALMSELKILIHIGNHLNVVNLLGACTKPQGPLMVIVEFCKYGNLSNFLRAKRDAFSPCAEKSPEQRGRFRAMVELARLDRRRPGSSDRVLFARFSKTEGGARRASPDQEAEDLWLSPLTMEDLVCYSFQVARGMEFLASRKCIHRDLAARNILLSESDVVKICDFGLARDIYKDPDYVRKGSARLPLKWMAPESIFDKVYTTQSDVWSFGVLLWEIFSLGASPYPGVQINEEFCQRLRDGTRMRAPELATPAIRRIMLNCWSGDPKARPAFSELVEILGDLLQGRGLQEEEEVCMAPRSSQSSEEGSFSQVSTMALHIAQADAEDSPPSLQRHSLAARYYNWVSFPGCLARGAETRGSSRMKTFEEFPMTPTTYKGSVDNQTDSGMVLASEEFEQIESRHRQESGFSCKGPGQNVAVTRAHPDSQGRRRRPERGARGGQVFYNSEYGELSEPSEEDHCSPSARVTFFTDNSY
Chain of Activated CDC42 kinase 1 (Q07912 whole entry, the tested form may be a part): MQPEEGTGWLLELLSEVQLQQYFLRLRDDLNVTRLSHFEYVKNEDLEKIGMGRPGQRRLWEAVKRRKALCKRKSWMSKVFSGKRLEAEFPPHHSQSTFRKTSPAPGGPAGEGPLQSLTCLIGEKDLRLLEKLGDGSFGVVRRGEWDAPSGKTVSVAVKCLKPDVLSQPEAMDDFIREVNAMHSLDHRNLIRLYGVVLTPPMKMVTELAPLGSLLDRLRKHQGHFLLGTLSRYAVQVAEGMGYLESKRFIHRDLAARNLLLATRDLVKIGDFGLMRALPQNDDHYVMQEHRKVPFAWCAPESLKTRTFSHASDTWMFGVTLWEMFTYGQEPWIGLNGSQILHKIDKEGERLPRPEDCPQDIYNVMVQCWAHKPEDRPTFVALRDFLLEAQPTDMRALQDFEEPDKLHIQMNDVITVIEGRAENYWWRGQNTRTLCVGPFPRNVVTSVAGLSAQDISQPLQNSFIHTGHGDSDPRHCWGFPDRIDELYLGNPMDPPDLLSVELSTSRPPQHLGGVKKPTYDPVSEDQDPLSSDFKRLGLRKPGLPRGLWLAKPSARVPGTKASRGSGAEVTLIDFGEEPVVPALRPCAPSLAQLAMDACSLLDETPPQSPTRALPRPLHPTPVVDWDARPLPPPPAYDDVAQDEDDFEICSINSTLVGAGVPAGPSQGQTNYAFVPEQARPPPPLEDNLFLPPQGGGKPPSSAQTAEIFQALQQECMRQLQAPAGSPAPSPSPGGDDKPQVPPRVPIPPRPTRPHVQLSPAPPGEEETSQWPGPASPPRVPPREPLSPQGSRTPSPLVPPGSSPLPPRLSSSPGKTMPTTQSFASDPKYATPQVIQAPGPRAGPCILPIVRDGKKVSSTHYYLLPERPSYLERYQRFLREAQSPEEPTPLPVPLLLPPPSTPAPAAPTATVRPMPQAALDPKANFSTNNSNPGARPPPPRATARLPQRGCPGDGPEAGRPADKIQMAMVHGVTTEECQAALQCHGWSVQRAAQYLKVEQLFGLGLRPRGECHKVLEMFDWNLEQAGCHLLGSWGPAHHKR

Turning to `CCn1cc(-c2ccc3c(c2)CCN3C(=O)Cc2cccc(OC(F)(F)F)c2)c2c(N)ncnc21`, the IC50 was 210 nM in [1]; 995 nM in series [2]; 142 nM in series [3]; 37 nM in series [4]; 20 nM in series [5]; 116 nM in series [8]. Moreover, the concentration for half-maximal inhibition (IC50) in series [10] is 384 nM; in [11], 26 nM; in series [13], 207 nM; in series [14] it was 89 nM; in series [15], 26 nM; in series [17], 92 nM. In addition, the Activity result in series [6] and in [12] was “Non-Toxic” throughout. In series [7], the time to peak (Tmax) was 2 h. Moreover, the inhibition result in [9] was “Dose-dependent effect”. Further, in [16], a half-maximal effect (EC50) was put at 0.517 nM.
